Source: ChEMBL document CHEMBL5154634, “A Modular Synthetic Route Involving N-Aryl-2-nitrosoaniline Intermediates Leads to a New Series of 3-Substituted Halogenated Phenazine Antibacterial Agents” (J Med Chem, 2021)
In brackets after ≈: the same amount, converted by molar mass.

Experiments:
Enterococcus faecalis [1] = test: Antibacterial activity against Enterococcus faecalis OG1RF ATCC 47077 assessed as bacterial growth inhibition incubated for 16 hrs by broth microdilution susceptibility test; type: functional
Enterococcus faecium [2] = test: Antibiofilm activity against methicillin-resistant vancomycin-resistant Enterococcus faecium ATCC 700221 biofilms assessed as biofilm eradication incubated for 24 hrs followed by incubation for 24 hrs in fresh medium by Calgary biofilm device assay; type: functional
Method in brief: (§1)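 Calgary biofilm device. Mid-log culture diluted 1000-fold in TSB with 0.5% glucose; biofilms grown on pegs 24 h at 37 °C. Pegs washed and challenged with twofold compound dilutions for 24 h at 37 °C, then moved to fresh medium for 24 h. MBEC is the lowest concentration leaving wells non-turbid. At least three independent experiments.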

Staphylococcus aureus [3] = test: Bactericidal activity against methicillin-resistant Staphylococcus aureus BAA-1707 planktonic cells assessed as planktonic eradication incubated for 24 hrs followed by incubation for overnight in fresh medium by Calgary biofilm device assay; type: functional
Method in brief: (§2)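 Calgary biofilm device. Biofilms grown 24 h at 37 °C in TSB with 0.5% glucose, then challenged 24 h with twofold compound dilutions. 20 μL of challenge medium transferred into fresh TSB with 0.5% glucose and incubated overnight at 37 °C. MBC is the concentration with no visible turbidity. At least three independent experiments.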

Enterococcus faecium [4] = test: Bactericidal activity against methicillin-resistant vancomycin-resistant Enterococcus faecium ATCC 700221 planktonic cells assessed as planktonic eradication incubated for 24 hrs followed by incubation for overnight in fresh medium by Calgary biofilm device assay; type: functional; method in brief: as §2
[5] = test system: Staphylococcus epidermidis; test: Antibiofilm activity against methicillin-resistant Staphylococcus epidermidis ATCC 35984 biofilms assessed as biofilm eradication incubated for 24 hrs followed by incubation for 24 hrs in fresh medium by Calgary biofilm device assay; type: functional; method in brief: as §1
[6] = test system: Staphylococcus epidermidis; test: Antibacterial activity against methicillin-resistant Staphylococcus epidermidis ATCC 35984 assessed as bacterial growth inhibition incubated for 16 hrs by broth microdilution susceptibility test; type: functional
Method in brief: (§3)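 CLSI broth microdilution with 11 twofold dilutions (0.05–50 μM). About 10^5 cells per well from a log-phase culture. DMSO vehicle up to 0.5% v/v. At least three independent experiments.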

[7] = test system: Staphylococcus epidermidis; test: Bactericidal activity against methicillin-resistant Staphylococcus epidermidis ATCC 35984 planktonic cells assessed as planktonic eradication incubated for 24 hrs followed by incubation for overnight in fresh medium by Calgary biofilm device assay; type: functional; method in brief: as §2
Erythrocyte = test: Hemolytic activity against human RBC at 200 uM measured after 1 hr; type: toxicity, cell-based
Method in brief: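 2% hRBCs exposed to compound at 200 μM final, added from DMSO stock, for 1 h at 37 °C. Supernatant OD read at 405 nm. Hemolysis normalized between DMSO (0%) and Triton X (100%); three independent experiments.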

Staphylococcus aureus [8] = test: Antibacterial activity against methicillin-resistant Staphylococcus aureus BAA-1707 assessed as bacterial growth inhibition incubated for 16 hrs by broth microdilution susceptibility test; type: functional; method in brief: as §3
Enterococcus faecalis [9] = test: Antibiofilm activity against Enterococcus faecalis OG1RF ATCC 47077 biofilms assessed as biofilm eradication incubated for 24 hrs followed by incubation for 24 hrs in fresh medium by Calgary biofilm device assay; type: functional
Method in brief: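 Calgary biofilm device. Biofilms grown 24 h at 37 °C in BHI from mid-log culture diluted 1000-fold. Pegs washed and then challenged 24 h with twofold serial dilutions. Pegs moved to fresh BHI for 24 h recovery. MBEC = lowest concentration leaving no turbidity; at least three independent experiments.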

Staphylococcus aureus [10] = test: Antibiofilm activity against methicillin-resistant Staphylococcus aureus BAA-1707 biofilms assessed as biofilm eradication incubated for 24 hrs followed by incubation for 24 hrs in fresh medium by Calgary biofilm device assay; type: functional; method in brief: as §1
Staphylococcus aureus [11] = test: Antibacterial activity against methicillin-resistant Staphylococcus aureus BAA-44 assessed as bacterial growth inhibition incubated for 16 hrs by broth microdilution susceptibility test; type: functional
Method in brief: (§4)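 CLSI broth microdilution with 11 twofold dilutions (0.05–50 μM). Medium was LB for the staphylococci and BHI for VRE 700221. About 10^5 cells per well from a log-phase culture. […] DMSO vehicle up to 0.5% v/v. At least three independent experiments.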

Enterococcus faecalis [12] = test: Bactericidal activity against […] Enterococcus faecalis OG1RF ATCC 47077 planktonic cells assessed as planktonic eradication incubated for 24 hrs followed by incubation for overnight in fresh medium by Calgary biofilm device assay; type: functional
Method in brief: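 Calgary biofilm device in BHI. Biofilms grown 24 h at 37 °C and challenged 24 h with twofold compound dilutions. Challenge medium subcultured 1:10 into fresh BHI overnight at 37 °C. MBC is the concentration with no turbidity. At least three independent experiments.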

Enterococcus faecium [13] = test: Antibacterial activity against vancomycin-resistant Enterococcus faecium ATCC 700221 assessed as bacterial growth inhibition incubated for 16 hrs by broth microdilution susceptibility test; type: functional; method in brief: as §4
J774 = test: Cytotoxicity against mouse J774 cells assessed as reduction in cell viability […] by Alamar blue assay; type: toxicity, cell-based
HepG2 = test: Cytotoxicity against human HepG2 cells assessed as reduction in cell viability […] by Alamar blue assay; type: toxicity, cell-based
[14] = test system: Mycobacterium tuberculosis; test: Antibacterial activity against Mycobacterium tuberculosis CDC1551 assessed as bacterial growth inhibition incubated for 5 days by luminescence based analysis; type: functional; details: CDC1551, 120 h, time 5 day
Method in brief: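 Bioluminescent Mtb-lux CDC1551 reporter grown in Middlebrook 7H9 with 0.05% Tween 80, 10% OADC and kanamycin to OD600 0.4–0.8, then diluted to OD600 0.02. Added to twofold drug dilutions (0.003–200 μM). Incubated 5 days at 37 °C, 5% CO2. Luminescence read against 1% DMSO and 10 μM rifampicin controls to give % growth inhibition. MIC taken from a modified Gompertz fit.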

HeLa = test: Cytotoxicity against human HeLa cells assessed as reduction in cell viability incubated for 24 hrs by LDH release assay; type: toxicity, cell-based
Method in brief: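 HeLa cells in DMEM with 10% FBS, treated at 70–80% confluence with 25, 50 and 100 μM for 24 h. LDH in supernatant measured by 30 min reaction at room temperature, then stop solution and absorbance at 490 nm. Controls: 2% Triton X-100 (maximum), medium only, DMSO vehicle. Three independent experiments.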

| SMILES | MIC (Enterococcus faecalis [1]) [µM] | MIC [6] [µM] | Activity (Erythrocyte) | MIC (Staphylococcus aureus [8]) [µM] | MIC (Staphylococcus aureus [11]) [µM] | MIC (Enterococcus faecium [13]) [µM] | further results |
| --- | --- | --- | --- | --- | --- | --- | --- |
| Oc1c(Br)c(Cl)c(Br)c2nc3ccc(I)cc3nc12 | 1.56 (≈ 0.802 µg/mL) | 0.3 (≈ 0.154 µg/mL) | 3% | 0.15 (≈ 0.0772 µg/mL) |  |  | MBEC (Enterococcus faecium [2]): 3.13 µM; MBC (Staphylococcus aureus [3]): 12.5 µM (≈ 6.43 µg/mL); MBC (Enterococcus faecium [4]): 4.69 µM (≈ 2.41 µg/mL); MBEC [5]: 6.25 µM; MBC [7]: 6.25 µM (≈ 3.21 µg/mL) |
| Cc1cccc2nc3c(O)c(Br)cc(Br)c3nc12 |  |  |  | 0.3 (≈ 0.11 µg/mL) |  |  |  |
| O=C(O)CN(CCN(CC(=O)O)CC(=O)O)CC(=O)O [EDETIC ACID] | 500 (≈ 146 µg/mL) |  | <= 1% |  | 125 (≈ 36.5 µg/mL) |  | MBEC (Enterococcus faecalis [9]): >2000 µM; MBEC (Staphylococcus aureus [10]): >2000 µM; MBC (Enterococcus faecalis [12]): > 2000 µM |
| Cc1cccc2nc3c(O)c(Br)c(SCCO)c(Br)c3nc12 |  |  |  | 6.25 (≈ 2.78 µg/mL) | 6.25 (≈ 2.78 µg/mL) | 12.5 (≈ 5.55 µg/mL) |  |
| Oc1cc(Cl)cc2nc3ccc(Br)cc3nc12 |  | > 50 |  | 9.38 (≈ 2.9 µg/mL) |  | > 50 |  |
| Cc1ccc2nc3c(O)c(Br)c(Cl)c(Br)c3nc2c1C | 0.2 (≈ 0.0833 µg/mL) | ≤ 0.05 | <= 1% | 0.05 (≈ 0.0208 µg/mL) |  | 0.08 (≈ 0.0333 µg/mL) | IC50 (J774): > 200 µM; MBEC (Enterococcus faecium [2]): 0.3 µM; IC50 (HepG2): > 200 µM; MBC (Enterococcus faecium [4]): 0.78 µM (≈ 0.325 µg/mL); MIC [14]: 3.62 µM (≈ 1.51 µg/mL); MBC [7]: 3.13 µM (≈ 1.3 µg/mL) |
| Oc1cc(Cl)cc2nc3ccc(I)cc3nc12 |  |  | 1.9% | 0.78 (≈ 0.278 µg/mL) | 1.56 (≈ 0.556 µg/mL) | 3.13 (≈ 1.12 µg/mL) | MBC (Staphylococcus aureus [3]): 37.5 µM (≈ 13.4 µg/mL); IC50 (HeLa): 100 µM; MBEC (Staphylococcus aureus [10]): 37.5 µM |
| Cc1cccc2nc3c(O)cc(Cl)cc3nc12 |  | […] |  |  |  | 3.13 (≈ 0.766 µg/mL) |  |
| Oc1c(Br)c(Cl)c(Br)c2nc3ccc(Br)cc3nc12 | 0.78 (≈ 0.365 µg/mL) | 0.1 (≈ 0.0467 µg/mL) | 5.1% |  | 1.56 (≈ 0.729 µg/mL) | 0.3 (≈ 0.14 µg/mL) | MBC (Staphylococcus aureus [3]): 12.5 µM (≈ 5.84 µg/mL); MBC (Enterococcus faecium [4]): 4.69 µM (≈ 2.19 µg/mL); MBEC [5]: 6.25 µM; MBEC (Staphylococcus aureus [10]): 12.5 µM; MBC [7]: 6.25 µM (≈ 2.92 µg/mL) |
| Oc1c(Br)cc(Br)c2nc3cc(Cl)ccc3nc12 |  |  |  | 0.1 (≈ 0.0388 µg/mL) |  |  |  |
| Oc1cc(Cl)cc2nc3ccc(F)cc3nc12 |  |  |  | 6.25 (≈ 1.55 µg/mL) |  |  |  |
| CCCCCCCCCC(=O)N[C@@H](Cc1c[nH]c2ccccc12)C(=O)N[C@H](CC(N)=O)C(=O)N[C@@H](CC(=O)O)C(=O)N[C@@H]1C(=O)NCC(=O)N[C@@H](CCCN)C(=O)N[C@@H](CC(=O)O)C(=O)N[C@H](C)C(=O)N[C@@H](CC(=O)O)C(=O)NCC(=O)N[C@H](CO)C(=O)N[C@@H]([C@H](C)CC(=O)O)C(=O)N[C@@H](CC(=O)c2ccccc2N)C(=O)O[C@@H]1C |  |  |  |  |  |  | MBEC (Enterococcus faecium [2]): 93.8 µM; MBC (Enterococcus faecium [4]): 375 µM (≈ 608 µg/mL); MBEC (Staphylococcus aureus [10]): >2000 µM |
| Oc1cc(Cl)cc2nc3c(Oc4ccccc4)cccc3nc12 |  | 3.13 (≈ 1.01 µg/mL) |  | 3.13 (≈ 1.01 µg/mL) | 3.13 (≈ 1.01 µg/mL) |  |  |
| Cc1ccc2nc3c(O)cc(Cl)cc3nc2c1C | 12.5 (≈ 3.23 µg/mL) | 2.35 (≈ 0.608 µg/mL) |  | 2.35 (≈ 0.608 µg/mL) | 2.35 (≈ 0.608 µg/mL) | 3.13 (≈ 0.81 µg/mL) |  |
| Oc1cccc2nc3ccccc3nc12 | > 50 | 37.5 (≈ 7.36 µg/mL) |  | 50 (≈ 9.81 µg/mL) | 50 (≈ 9.81 µg/mL) | > 50 |  |
| Oc1c(Br)c(Cl)c(Br)c2nc3ccc(F)cc3nc12 |  |  | <= 1% | 0.15 (≈ 0.061 µg/mL) | 0.2 (≈ 0.0813 µg/mL) | 0.78 (≈ 0.317 µg/mL) | IC50 (J774): > 200 µM; IC50 (HepG2): > 200 µM; MBC (Staphylococcus aureus [3]): 12.5 µM (≈ 5.08 µg/mL); MBC (Enterococcus faecium [4]): 3.13 µM (≈ 1.27 µg/mL); MIC [14]: 1.71 µM (≈ 0.695 µg/mL); MBEC [5]: 12.5 µM; IC50 (HeLa): > 25 µM; MBC [7]: 12.5 µM (≈ 5.08 µg/mL) |
| Oc1c(Br)c(Cl)c(Br)c2nc3c(Br)cccc3nc12 |  | 0.1 (≈ 0.0467 µg/mL) | <= 1% |  | 0.2 (≈ 0.0935 µg/mL) | 0.15 (≈ 0.0701 µg/mL) | IC50 (J774): > 200 µM; MBEC (Enterococcus faecium [2]): 0.3 µM; IC50 (HepG2): > 200 µM; MBC (Staphylococcus aureus [3]): 3.13 µM (≈ 1.46 µg/mL); MIC [14]: 3.91 µM (≈ 1.83 µg/mL); MBEC [5]: […]; IC50 (HeLa): 100 µM; MBEC (Staphylococcus aureus [10]): 6.25 µM; MBC (Enterococcus faecalis [12]): 6.25 µM (≈ 2.92 µg/mL) |
